In the library only some 2.7% were active in any assay of this set; here they are far more common.
Yeast life ext: extends the lifespan of yeast. S. cerevisiae growth with nicotinamide, OD615; deaD strain in restrictive glucose medium. inhibition of the nicotinamide effect, % at 10 µM. actives 0.68% (n = 130,000). AID 775;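 active = inhibition above a set limit, placed 3 SD over the median of all compounds, cut at about 26% in these data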;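 also: 0% = nicotinamide-treated wells and 100% = cells grown without nicotinamide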
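System: DeaD-strain S. cerevisiae / Buffer or medium: CSMM-D, restrictive glucose (dextrose) synthetic minimal medium / Probe or stimulus: nicotinamide, 1.5 mM, co-present with compound / Compound: one concentration, 10 µM, DMSO 0.25% / Incubation: 48 h compound exposure at 30 °C, humidified / Technique: optical density (absorbance) at 615 nm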
Phagocyt inh: blocks phagocytosis by macrophages; J774A.1 macrophage IgG-bead phagocytosis, imaging; inhibition, % at 5 µM; actives 0.07% (n = 110,000);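 active = inhibition above the mean of the plate negative controls plus 5 SD, cut at about 13% in these data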;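 also: phagocytic index as fraction of beads internalized from green versus red external bead signal; plate controls were DMSO negative control for no effect and cytochalasin-D positive control for full effect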
Yeast growth inh: chemicals that inhibit yeast BB579 growth in restrictive medium (lifespan-shortening candidates) | S. cerevisiae BB579 growth, OD615, 48 h | inhibition, % at 10 µM | actives 0.51% (n = 140,000);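 active = inhibition above a set limit, 3 SD over the mean compound inhibition, cut at about 44% in these data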
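System: Saccharomyces cerevisiae DeaD strain BB579, replicative lifespan model yeast | Buffer or medium: Restrictive glucose-based CSMM-D medium | Times: 4 h preincubation and 48 h exposure at 30 °C | Detection: OD615 turbidity measurement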
RAM network inh: inhibitors of the yeast RAM network. S. cerevisiae dse1pr::URA3 reporter, 5-FOA growth OD615, 2 d; analog-sensitive cbk1-as2 kinase mutant strain. actives 1.8% (n = 190,000). inhibition, % at 50 µM;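 active = inhibition above a set limit, 3 SD over mean compound inhibition, cut at about 8.4% in these data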;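 also: 0% = DMSO-only wells with no growth and 100% = 10 µM 1-NA-PP1 full growth; inhibition rescues growth on 5-FOA so higher OD means more RAM inhibition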
Active calls of the source: *.

Screening CC1=Nc2nc(N3CCCCC3)c(C#N)c3c4c(nc(c23)N1)N(c1ccc(C(C)C)cc1)C(=O)C4 returned Yeast life ext 5, Phagocyt inh -4, Yeast growth inh -48 and RAM network inh 9.3*.
For CC1=NN(Cc2ccccc2)C(=O)C1C(c1ccc(Cl)cc1)C(C#N)C#N (configuration not stated) the results were Yeast life ext 41*, Phagocyt inh -8, Yeast growth inh -27 and RAM network inh 3.
For CCOc1ccc(-n2c(=O)c3c4c(sc3n(CC(=O)NCC3CCCO3)c2=O)CCCC4)cc1 (configuration not stated) the results were RAM network inh 1.
Screening Cc1cc(C(C)C)n2c(nc3ccccc32)c1C#N returned RAM network inh 3.
CC(=O)Cc1nsc(NC(=O)c2cc(-c3ccccc3Cl)oc2C)n1 was read as Yeast life ext -2, Phagocyt inh 0, Yeast growth inh -20 and RAM network inh 5.
For CCOC(=O)c1c(C)oc2c1c(C(c1cccnc1)N1CCOCC1)c(O)c1ccccc12 (configuration not stated) the results were Yeast life ext 40*, Phagocyt inh 0, Yeast growth inh -16 and RAM network inh -1.
O=C(Nc1ccc(F)cc1F)c1sccc1SCc1cccc(C(F)(F)F)c1 was read as Yeast life ext -4, Yeast growth inh -28 and RAM network inh 2.
Screening O=[N+]([O-])c1cc(/C=N/O)ccc1Sc1ccccc1 returned Yeast life ext -10, Yeast growth inh 79* and RAM network inh -1.
`CC(C)NS(=O)(=O)c1ccc(CCC(=O)Nc2cc(Cl)ccc2Oc2ccccc2)cc1` gave Yeast life ext -8, Phagocyt inh -1, Yeast growth inh -10 and RAM network inh 8.8*.
`CN(CC(=O)Nc1ccccc1C(F)(F)F)C(=O)COc1ncnc2ccccc12` gave RAM network inh -2.
For Cc1ccc(S(=O)(=O)N2CCC(=O)N(C(COCc3cccc(C(F)(F)F)c3)Cc3ccccc3)CC2)cc1 (configuration not stated) the results were Yeast life ext 20, Yeast growth inh -42 and RAM network inh 9.8*.
Screening COc1cc(NC(=O)Cn2c(=O)n(CC3CCCO3)c(=O)c3ccccc32)cc(OC)c1 (configuration not stated) returned RAM network inh 10*.
Screening Cc1[nH]c(=O)[nH]c(=O)c1S(=O)(=O)N1c2ccc(F)cc2CCC1C (configuration not stated) returned Yeast life ext 0, Phagocyt inh 0, Yeast growth inh -38 and RAM network inh 1.
For OC(COc1ccc2ccccc2c1Br)Cn1cnc(-c2ccccc2)c1 (configuration not stated) the results were Yeast life ext -14, Phagocyt inh 0, Yeast growth inh 93* and RAM network inh -2.
Cc1ccc(C(=O)NNC(=O)CCCN2C(=O)/C(=C/c3ccccc3Cl)SC2=S)cc1 was read as Yeast life ext 2, Phagocyt inh -2, Yeast growth inh -17 and RAM network inh 10*.
`CCOC(=O)c1c(CN(C)C)n(-c2ccccc2)c2cc(Br)c(OC)cc12` gave Yeast life ext 26*, Phagocyt inh 5, Yeast growth inh -61 and RAM network inh 1.
CCOc1ccc(CCNC(=O)c2cc3sccc3n2CC)cc1OCC was read as Yeast life ext 2, Phagocyt inh 1, Yeast growth inh -25 and RAM network inh 9.0*.
CC1(C)CC(=O)C(C(C2=C(O)CC(C)(C)CC2=O)c2ccc([N+](=O)[O-])cc2)C(=O)C1 (configuration not stated) was read as Yeast life ext 38*, Phagocyt inh -2, Yeast growth inh -31 and RAM network inh 2.
For O=C(Nc1nc(-c2ccccn2)cs1)c1ccc(Cl)s1 the results were Yeast life ext -13, Phagocyt inh 1, Yeast growth inh 95* and RAM network inh -1.
CCOC(=O)N1CCN(Cc2ccc(O)c3ncccc23)CC1 was read as RAM network inh 0.
For COc1cccc(C(=O)Nc2sc3c(c2C#N)CCN(C(C)=O)C3)c1 the results were RAM network inh 5.
For Cc1ccc(N=Cc2cccc(O)c2O)c(C)c1 the results were Yeast life ext -21, Phagocyt inh 0, Yeast growth inh 97* and RAM network inh 2.
`CC(=O)NCCn1c(SCc2cc(F)ccc2F)nc2ccccc2c1=O` gave Yeast life ext -5, Yeast growth inh -52 and RAM network inh 5.
`Oc1c(Br)cc(Br)cc1/C=N/c1nc2c(s1)CCCC2` gave Yeast life ext -15, Yeast growth inh 99* and RAM network inh -1.
CC(=O)Nc1ccc(NC(=O)CCSCCc2ccccn2)cc1 was read as RAM network inh 1.
For Cc1cc(C(=O)COC(=O)c2ccc[nH]c2=O)c(C)n1-c1ccc(Br)cc1 the results were Yeast life ext -7, Phagocyt inh -9, Yeast growth inh 91* and RAM network inh 0.
For Cc1c(Cc2ccccc2)sc(NC(=O)/C=C/c2cccc3ccccc23)c1C(N)=O the results were Yeast life ext 5, Phagocyt inh 7, Yeast growth inh -36 and RAM network inh 9.8*.
Screening O=C(CCn1cnc(-c2ccccc2)c1-c1ccccc1)N/N=C/c1ccccc1O returned Yeast life ext -3, Phagocyt inh -3, Yeast growth inh -16 and RAM network inh 3.
Screening C=CCN1C(=O)C(Cc2ccccc2)SC1=Nc1ccc(C(=O)O)cc1 (configuration not stated) returned Yeast life ext 1, Phagocyt inh -2, Yeast growth inh -3 and RAM network inh 2.
Screening COc1nccnc1NS(=O)(=O)c1ccc(NC(=O)c2cccc(C)c2)cc1 returned RAM network inh 1.
`Cc1ccc(C)c2[nH]c(=O)c(CCNC(=O)c3cc4ccccc4o3)cc12` gave Yeast life ext 0, Phagocyt inh 0, Yeast growth inh -16 and RAM network inh 8.5*.
`COc1ccccc1C1(O)CCN(CC(=O)Nc2nc(-c3ccccc3)cs2)CC1` gave RAM network inh 0.
Screening O=C1OC(/C=C/c2ccc(Cl)cc2Cl)=NC/1=C\c1cccs1 returned Yeast life ext 1, Phagocyt inh -8, Yeast growth inh -43 and RAM network inh 9.5*.
Cc1cc(C(=O)N/N=C/c2cccc([N+](=O)[O-])c2O)n[nH]1 was read as Yeast life ext -3, Phagocyt inh -13, Yeast growth inh 44* and RAM network inh 3.
`CC(C)(C)NC(=O)CN(C(=O)CN1C(=O)C(=O)c2ccccc21)C(C)(C)C` gave RAM network inh 0.
For CCOC(=O)c1ccc(NC(=O)N2CCN(c3cccc(OC)c3)CC2)cc1 the results were RAM network inh 3.
Cc1cccc(/N=C/c2c(O)ccc3oc4c(c23)CCCC4)n1 was read as Yeast life ext 31*, Phagocyt inh -6, Yeast growth inh -15 and RAM network inh 1.
O=C(C/C=N/OCc1ccc(F)cc1Cl)c1cnc(-c2ccccc2)s1 was read as Yeast life ext 7, Yeast growth inh -12 and RAM network inh 9.7*.
